Bioassay records as filed in PubChem.
Many of the other results were omitted from the sample, so hits are more common in it than they were.
KDM4C inh – blocks human GASC-1 (KDM4C) demethylase activity. GST-KDM4C 2-372, H3K9me3 peptide, LANCE TR-FRET. inhibition, % at 12.5 µM. hit rate 0.15% among 96,000;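 active means mean replicate inhibition above about 25%, with at least 55% of replicates also reaching it, limit read from the data, passing the limit was not always enough; inconclusive means only one of those two conditions met; inactive means neither condition met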
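System: N-terminal GST-fused human GASC-1 (KDM4C) fragment, residues 2-372 / Amount: 10 nM GST-KDM4C in enzyme reaction / Also added: H3K9me3 peptide with Fe(II)/2OG / Times: 30 min demethylation and 1 h detection at room temperature / Signal: LANCE TR-FRET / Read-out basis: Fall in 671/618 emission ratio as inhibition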
T cruzi growth-1 – T. cruzi proliferation inhibition. T. cruzi beta-gal in NIH3T3, GalScreen luminescence, 90 h. inhibition, % at 8.34 µM. hit rate 5.9% among 77,000. AID 624255;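 active means mean inhibition above about 93%, with at least 55% of replicates each passing it, limit read from the data, passing the limit was not always enough; inconclusive means only one of those two conditions holds; inactive means neither condition holds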
IDH1 R132H inh – IDH1 R132H (human) inhibition; O75874; IDH1 R132H reductase, diaphorase/resazurin fluorescence, 60 min; inhibition, % at 10 µM; hit rate 0.18% among 70,000; AID 624101; in the data active means inhibition above about 34%; inconclusive means no clear call, values can overlap the other calls; inactive means below about 11%;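 further: 0% = DMSO and 100% = no enzyme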
Target sequence (O75874 whole entry R132H): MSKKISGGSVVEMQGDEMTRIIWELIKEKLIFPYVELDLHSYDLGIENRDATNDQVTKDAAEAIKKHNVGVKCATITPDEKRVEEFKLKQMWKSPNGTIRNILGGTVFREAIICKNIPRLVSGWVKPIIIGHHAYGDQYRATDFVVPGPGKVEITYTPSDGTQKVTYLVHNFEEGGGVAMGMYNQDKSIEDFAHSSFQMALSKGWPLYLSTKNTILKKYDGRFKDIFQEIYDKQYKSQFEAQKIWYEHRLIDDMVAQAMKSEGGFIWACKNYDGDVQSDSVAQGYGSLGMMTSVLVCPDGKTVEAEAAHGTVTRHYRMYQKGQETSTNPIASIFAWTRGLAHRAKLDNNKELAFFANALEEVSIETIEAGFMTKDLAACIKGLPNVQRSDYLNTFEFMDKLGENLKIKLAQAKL
T cruzi growth-2 – Trypanosoma cruzi proliferation inhibition | AID 651739 | shares compounds with T cruzi growth-1 | T. cruzi beta-gal in NIH3T3, GalScreen luminescence, 90 h | inhibition, % at 8.35 µM | hit rate 72% among 5,600;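 active means mean replicate inhibition above about 95% and at least 55% of replicates individually reaching it, limit read from the data; inconclusive means only one of the two criteria is met; inactive means neither criterion is met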
T cruzi growth-3 – inhibitors of T. cruzi proliferation; shares compounds with T cruzi growth-1; T. cruzi beta-gal in NIH3T3, GalScreen luminescence, 90 h; inhibition, % at 2.09 µM; hit rate 21% among 5,600;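 active means mean inhibition above about 95%, with at least 55% of replicates also reaching it, limit read from the data; inconclusive means meets just one of the two conditions; inactive means meets neither condition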;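 further: plate controls were neutral control median for no effect and positive control median for full effect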
NIH3T3 tox – kills mouse NIH/3T3 fibroblasts | shares compounds with T cruzi growth-1 | NIH/3T3 viability, CellTiter-Glo ATP luminescence, 90 h | cytotoxicity (signal decrease), % at 8.35 µM | hit rate 14% among 5,600;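 active means mean signal decrease across replicates above about 35% based on untreated-well scatter, with enough replicates individually passing, limit read from the data; inconclusive means no rule stated though some were filed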;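 further: 0% = median of neutral control wells and 100% = median of positive control wells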
3T3 cytotox 2 – NIH/3T3 (mouse) viability loss; shares compounds with T cruzi growth-1; NIH/3T3 viability, CellTiter-Glo ATP luminescence, 90 h; inhibition, % at 24.9 µM; hit rate 56% among 5,600; AID 651744;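 active means mean loss of cell viability signal at or above a set limit, and enough replicates individually reaching it; inconclusive means meets only the mean limit or only the replicate share; inactive means meets neither condition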;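 further: 0% = median of neutral control wells and 100% = median of positive control wells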
Numbers without * were called inactive.

`COCC(=O)Nc1ccc2c(c1)[C@H]1C[C@H](CC(=O)NCc3ccc(-c4ccccc4)cc3)O[C@H](CO)[C@H]1O2` gave KDM4C inh 4.1, T cruzi growth-1 111.5*, IDH1 R132H inh -0.7, T cruzi growth-2 69.7, T cruzi growth-3 28.3, NIH3T3 tox -18.8 and 3T3 cytotox 2 17.8.
`COc1ccc(-c2ccc([C@H]3[C@@H](C#N)N(C(=O)NC(C)C)[C@H]3CO)cc2)cc1` gave KDM4C inh -2.9, T cruzi growth-1 98.3*, T cruzi growth-2 105.2*, T cruzi growth-3 109.3*, NIH3T3 tox 12.4 and 3T3 cytotox 2 33.6*.
`O=C(CSc1nc2c(c(C(F)(F)F)n1)CCCC2)Nc1cccc(Cl)c1Cl` gave IDH1 R132H inh 0.4.
For C[C@H]1CN([C@@H](C)CO)S(=O)(=O)c2ccc(C3=CCCC3)cc2O[C@@H]1CN(C)Cc1cccnc1 the results were KDM4C inh 1.9, T cruzi growth-1 102.9*, IDH1 R132H inh 7.0, T cruzi growth-2 104.6*, T cruzi growth-3 103.9*, NIH3T3 tox 55.5* and 3T3 cytotox 2 62.8*.
For Cc1nc(NCC2CCCO2)c2c(C)c(C)sc2n1 (stereo not given) the results were IDH1 R132H inh 0.7.
Screening CCn1c(SCC(=O)Nc2ccc(C)cc2)nc2ccc(I)cc2c1=O returned IDH1 R132H inh -0.2.
Screening Cc1cccc(-c2ccc([C@H]3[C@@H](CO)N4CCCCN(Cc5ccncc5)C[C@@H]34)cc2)c1 returned KDM4C inh 4.3, T cruzi growth-1 103.1*, T cruzi growth-2 110.8*, T cruzi growth-3 68.0, NIH3T3 tox 24.9 and 3T3 cytotox 2 105.2*.
`Cc1ccc(S(=O)(=O)NCCCO)cc1C(=O)O` gave IDH1 R132H inh 0.4.
Screening COc1ccc(NC(=O)Nc2ccc3c(c2)C(=O)N([C@@H](C)CO)C[C@@H](C)[C@@H](CN(C)Cc2ccccc2)OCCCC[C@H](C)O3)cc1 returned KDM4C inh -0.2, T cruzi growth-1 102.7*, IDH1 R132H inh 2.0, T cruzi growth-2 106.4*, T cruzi growth-3 10.5, NIH3T3 tox 6.7 and 3T3 cytotox 2 3.2.
COc1cccc(S(=O)(=O)N(C)C[C@H]2OCc3ccccc3-c3ccccc3C(=O)N([C@H](C)CO)C[C@H]2C)c1 was read as KDM4C inh -0.4, T cruzi growth-1 58.9 and IDH1 R132H inh -9.6.
O=C1c2ccccc2C2=Nc3ccccc3SC(c3ccsc3)C12 (stereo not given) was read as IDH1 R132H inh 0.4.
For C[C@@H]1CCCCO[C@H](CN(C)S(=O)(=O)c2cccs2)[C@@H](C)CN([C@@H](C)CO)C(=O)c2cc(NC(=O)Nc3ccccc3)ccc2O1 the results were KDM4C inh -0.2, T cruzi growth-1 inconclusive, IDH1 R132H inh 0.9, T cruzi growth-2 106.7*, T cruzi growth-3 41.7, NIH3T3 tox 8.2 and 3T3 cytotox 2 25.2.
Screening C[C@@H]1CN([C@@H](C)CO)S(=O)(=O)c2ccc(-c3ccncc3)cc2O[C@@H]1CN(C)Cc1ccncc1 returned KDM4C inh 1.3, T cruzi growth-1 105.3*, IDH1 R132H inh 20.2, T cruzi growth-2 99.9*, T cruzi growth-3 67.9, NIH3T3 tox 35.9* and 3T3 cytotox 2 64.8*.
For C[C@H](CO)N1C[C@H](C)[C@@H](CN(C)C(=O)Nc2cccc3ccccc23)OCCCC[C@H](C)Oc2ccc(NC(=O)c3ccccc3)cc2C1=O the results were KDM4C inh -2.2 and T cruzi growth-1 68.9.
CN(C)C(=O)[C@@H]1[C@@H](CO)[C@@H]2Cn3c(ccc(-c4cccc(F)c4)c3=O)[C@H]1N2CCc1ccccc1 was read as KDM4C inh 0.4 and T cruzi growth-1 15.6.
`O=C(C[C@H]1CC[C@@H]2[C@H](COC[C@H](O)CN2S(=O)(=O)c2cccc(F)c2)O1)Nc1ccccc1` gave KDM4C inh 1.7.
O=C(NCCNc1ccc(C(F)(F)F)cc1[N+](=O)[O-])c1cccc(Br)c1 was read as IDH1 R132H inh -0.2.
For CCC(Sc1ccccn1)C(=O)Nc1ccc(Br)cc1 (stereo not given) the results were IDH1 R132H inh 0.5.
For O=C(C1CCC1)N1CCCCN2[C@@H](CO)[C@@H](c3ccc(C#CC4(O)CCCC4)cc3)[C@@H]2C1 the results were KDM4C inh -0.6, T cruzi growth-1 inconclusive, T cruzi growth-2 88.9, T cruzi growth-3 54.3, NIH3T3 tox 5.4 and 3T3 cytotox 2 0.2.
Screening N#C[C@@H]1[C@@H](c2ccc(C3=CCCCC3)cc2)[C@@H](CO)N1C(=O)NC1CCCCC1 returned KDM4C inh 0.8, T cruzi growth-1 98.3*, T cruzi growth-2 104.3*, T cruzi growth-3 63.1, NIH3T3 tox 53.9* and 3T3 cytotox 2 64.3*.
Screening Cc1ccccc1OCCn1c(C(C)O)nc2ccccc21 (stereo not given) returned IDH1 R132H inh 0.2.
C[C@@H]1CN([C@@H](C)CO)C(=O)c2cc(NS(=O)(=O)c3ccc(F)cc3)ccc2O[C@@H](C)CCCCO[C@@H]1CN(C)Cc1ccccc1 was read as KDM4C inh -0.2, T cruzi growth-1 104.9*, IDH1 R132H inh -1.1, T cruzi growth-2 99.2*, T cruzi growth-3 81.7, NIH3T3 tox 19.9 and 3T3 cytotox 2 106.9*.
CC(C)CC#Cc1ccc2c(c1)O[C@@H](CN(C)C(=O)c1ccccc1)[C@H](C)CN([C@@H](C)CO)S2(=O)=O was read as KDM4C inh -2.4, T cruzi growth-1 115.8*, IDH1 R132H inh -0.1, T cruzi growth-2 109.6*, T cruzi growth-3 57.3, NIH3T3 tox 38.9* and 3T3 cytotox 2 108.3*.
For COc1cccc(C#Cc2ccc([C@@H]3[C@@H](C#N)N(C(=O)C4CCCC4)[C@@H]3CO)cc2)c1 the results were KDM4C inh -1.8.
